Bioassay records (PubChem BioAssay)
UBC13 inh – inhibitors of human UBC13 polyubiquitin chain formation | P61088 | TR-FRET | inhibition, % at 20 µM | 330,000 tested, 0.47% active | AID 485273; in the data active = inhibition above about 45%, passing the limit was not always enough
SENP6 inh – SENP6 protease inhibition. inhibition, % at 10 µM. Recombinant SENP6 catalytic domain, aminoluciferin luminescence. 330,000 tested, 1.8% active. AID 2599;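 active = inhibition above about 50% at the single tested dose, limit read from the data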;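 note: plate controls were DMSO wells with enzyme for no effect and DMSO wells lacking enzyme for full effect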
Target sequence (Q9GZR1 628-1112 limits assumed): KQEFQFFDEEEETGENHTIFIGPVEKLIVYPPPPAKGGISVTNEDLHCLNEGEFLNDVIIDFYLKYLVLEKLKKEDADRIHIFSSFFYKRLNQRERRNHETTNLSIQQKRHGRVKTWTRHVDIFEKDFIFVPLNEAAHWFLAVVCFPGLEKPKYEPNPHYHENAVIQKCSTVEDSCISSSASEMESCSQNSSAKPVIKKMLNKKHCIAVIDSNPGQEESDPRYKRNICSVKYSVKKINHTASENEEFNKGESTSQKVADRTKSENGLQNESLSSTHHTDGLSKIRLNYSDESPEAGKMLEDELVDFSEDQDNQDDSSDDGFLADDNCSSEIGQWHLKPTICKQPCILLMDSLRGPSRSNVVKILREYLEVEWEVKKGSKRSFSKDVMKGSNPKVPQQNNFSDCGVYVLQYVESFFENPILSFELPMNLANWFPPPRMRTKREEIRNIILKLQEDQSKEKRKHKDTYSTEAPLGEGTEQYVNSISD
SENP7 block – SENP7 protease inhibition | Q9BQF6 | recombinant SENP7, Z-RLRGG-aminoluciferin luminescence, 40 min | 330,000 tested, 1.5% active | AID 434973 | inhibition, % at 5 µM;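 active = inhibition above about 50% at the single test dose, limit read from the data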;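 note: plate controls were DMSO with enzyme for no effect and no enzyme buffer wells for full effect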
SENP8 block-1 – inhibitors of human SENP8 protease; 360,000 tested, 0.64% active; inhibition, % at 20 µM; AID 602440; Q96LD8; recombinant SENP8, Nedd8 substrate fluorescence; in the data active = inhibition mostly above about 40%, no sharp cut-off; inactive = mostly below about 27%
Target sequence (Q96LD8 whole entry, looked up): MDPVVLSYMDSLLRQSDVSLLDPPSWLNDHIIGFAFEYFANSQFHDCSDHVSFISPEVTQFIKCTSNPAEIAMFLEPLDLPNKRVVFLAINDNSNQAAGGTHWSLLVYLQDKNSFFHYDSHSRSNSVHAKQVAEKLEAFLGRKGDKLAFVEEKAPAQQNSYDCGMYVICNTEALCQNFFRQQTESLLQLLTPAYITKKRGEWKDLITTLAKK
Apaf1 inhib – inhibitors of human Apaf-1 apoptosome | reconstituted apoptosome caspase-3 activity, DEVD-Rh110 fluorescence | inhibition, % at 20 µM | 330,000 tested, 0.71% active | O14727; active = inhibition of at least 40% at 20 µM;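 note: plate controls were DMSO wells for no effect and DEVD-CHO caspase inhibitor wells for full effect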
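Assay system – apoptosome proteins · Medium – Hepes buffer, pH 7.5 · Also added – cytochrome c with DEVD-Rh110 · Timing – 30 min compound preincubation, 50 min activation, room temperature · Detection – Rh110 fluorescence, excitation 480 nm, emission 540 nm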
SENP8 block-2 – SENP8 protease inhibition | Q96LD8 | purified SENP8, Z-RLRGG-aminoluciferin cleavage, luminescence | inhibition, % at 10 µM | 330,000 tested, 1.2% active | AID 2540; in the data active = inhibition above about 50%
SENP8 confirm – confirmation of human SENP8 protease inhibitors. shares compounds with SENP7 block. Recombinant SENP8, Z-RLRGG-aminoluciferin luminescence, 60 min. inhibition, % at 12.5 µM. 6,200 tested, 40% active. AID 488912;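 active = mean inhibition across replicates above about 50%, limit read from the data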
SENP6 confirm – confirmation of human SENP6 protease inhibitors; shares compounds with SENP7 block; recombinant SENP6, Z-RLRGG-aminoluciferin luminescence; inhibition, % at 12.5 µM; 6,200 tested, 58% active
SENP7 confirm – human SENP7 inhibition, confirmed; 6,200 tested, 69% active; AID 488917; shares compounds with SENP7 block; inhibition, % at 12.5 µM; recombinant SENP7, Z-RLRGG-aminoluciferin luminescence, 40 min
Casp3 select – inhibits human caspase-3 in SENP selectivity test; shares compounds with SENP7 block; purified caspase-3, Z-DEVD-aminoluciferin luminescence, 60 min; inhibition, % at 12.5 µM; 6,200 tested, 60% active; AID 488918;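 active = mean inhibition above about 50%, limit read from the data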;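 note: plate controls were enzyme with DMSO for no effect and wells without caspase-3 for full effect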
SENP luc ctr – counter-screen for SENP inhibitors: luminescence interference; 6,200 tested, 39% active; inhibition, % at 12.5 µM; shares compounds with SENP7 block; Pre-incubated SENP8/Z-RLRGG-aminoluciferin, luciferase luminescence interference;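 active = mean inhibition above about 50% when retested at one dose, limit read from the data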;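 note: plate controls were DMSO wells with completed reaction for no effect and substrate without enzyme for full effect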
* hit, by the source's call; x = no result given. Most compounds without a hit are left out; they make up all but 3% or so of the library.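 Rule for the calls, unless noted: active = mean inhibition above about 50% in the one-dose retest (limit read from the data); inactive = the rest.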

SMILES	UBC13 inh	SENP6 inh	SENP7 block	SENP8 block-1	Apaf1 inhib	SENP8 block-2	SENP8 confirm	SENP6 confirm	SENP7 confirm	Casp3 select	SENP luc ctr
Cc1nc(SCC(N)=O)[nH]c(=O)c1Cc1ccc(OC(C)C)cc1	-2.9	63.6*	-0.5	13.1	-4.7	-4.7	12.1	6.1	11.6	6.6	1.5
Cc1cccc(/C=N/Nc2nncc3ccccc23)c1	-8.3	91.6*	95.6*	5.1	8.6	90.0*	73.9*	94.1*	102.2*	94.3*	12.8
CCOC(=O)CC(=O)Nc1nc2ccccc2s1	2.7	1.8	1.5	13.8	5.7	-4.4	x	x	x	x	x
O=C(NCc1ccco1)c1cc(-c2ccc3c(c2)OCO3)on1	10.7	-14.2	53.4*	-23.8	6.1	-5.6	-1.3	-5.7	22.5	18.9	-2.2
CC(C)C1C(=O)N(Cc2cn(CCC3OCCO3)nn2)CCS(=O)(=O)N1Cc1ccc(-c2ccc(Cl)cc2)cc1 (centres undefined)	x	x	x	-1.5	x	x	x	x	x	x	x
Cc1cc(O)c(/C=N/Nc2cccc(Cl)c2)c(=O)o1	-2.3	69.9*	19.5	-105.6	1.2	66.2*	71.0*	71.4*	89.2*	86.7*	55.8*
c1ccc(SCc2nc3ccccc3s2)nc1	1.1	60.0*	48.9	-5.6	1.7	44.8	64.1*	61.1*	86.4*	66.2*	57.3*
c1ccc(-c2nc3cc4ccccc4cc3[nH]2)nc1	-17.1	98.9*	99.7*	-319.1	11.8	93.8*	96.5*	97.1*	100.5*	95.6*	93.8*
O=C(O)c1ccc(-c2nc3scc(-c4ccccc4)c3c(=O)[nH]2)cc1	9.2	61.1*	25.1	-404.8	0.2	31.7	37.5	29.5	61.9*	22.6	18.0
Clc1ccc(-n2nnc(-c3nccs3)n2)cc1Cl	-3.2	81.7*	81.9*	8.3	16.6	71.6*	24.0	44.5	60.3*	68.0*	-4.9
Cc1ccc(C(=O)Nc2nc3c(s2)CCCC3)o1	-7.5	94.1*	92.8*	-54.3	10.5	81.7*	11.2	89.6*	100.0*	93.1*	29.4
Oc1ccc(-c2csc(Nc3ccccn3)n2)cc1O	-10.2	86.9*	37.1	-11.0	7.5	60.6*	77.8*	78.9*	91.6*	49.0	80.8*
COc1ccc(S(=O)(=O)N2CCNC(=O)CC2)cc1	-2.0	-15.4	8.0	13.5	3.4	-2.5	x	x	x	x	x
Cc1c(NC(=O)c2cc(CC(C)C)on2)c(=O)n(-c2ccccc2)n1C	5.3	7.7	54.6*	23.2	-3.6	11.0	-13.1	-5.4	-10.2	2.7	-2.9
COc1cc(NC(=O)n2ncc3cc(Cl)ccc32)cc(OC)c1	2.6	38.0	28.4	22.8	5.7	54.1*	-24.2	-1.2	18.4	19.7	-11.3
CCCNC(=O)CSc1nnc(-c2ccccc2Br)n1-c1cccc(C(F)(F)F)c1	-0.6	-3.4	54.2*	10.3	5.4	-4.0	-1.9	-0.3	-4.5	0.2	0.4
CCn1c(SCC(=O)NCc2ccco2)nc2ccccc2c1=O	8.5	-9.7	4.0	-9.6	3.9	-2.8	x	x	x	x	x
Cc1nc(C)c(C(=O)Nc2ncc([N+](=O)[O-])s2)o1	6.3	98.0*	89.3*	22.1	-1.1	95.0*	97.5*	98.0*	101.6*	97.7*	96.5*
Fc1ccc(OCc2nc3ccccc3s2)cc1	1.0	97.2*	93.7*	-27.0	6.1	90.3*	82.4*	92.4*	101.7*	90.3*	78.9*
CN1OC[C@@H]2CN(C(=S)Nc3ccc(C#N)cc3)[C@H](c3ccc(N4CCCCC4)cc3)C[C@@H]21	x	x	x	3.9	x	x	x	x	x	x	x
CC(=O)c1ccc(NC(=O)C(C)NCc2ccccc2Cl)cc1 (centres undefined)	-0.8	1.8	5.7	-23.0	4.7	3.1	x	x	x	x	x
O=C(O)CCN1C(=O)/C(=C\c2cccc(Oc3ccccc3)c2)SC1=S	-11.8	96.8*	62.2*	25.3	11.1	96.3*	1.6	100.7*	103.5*	32.5	90.1*
O=C(O)CN1C(=O)/C(=C\c2ccc(OC(=O)c3ccco3)cc2)SC1=S	-13.7	71.3*	1.4	17.1	6.4	59.0*	66.5*	62.5*	79.0*	83.4*	68.9*
O=C(NCc1ccccc1)c1cc(C2CCCCN2C(=O)c2ccccc2)on1 (centres undefined)	x	x	x	6.0	x	x	x	x	x	x	x
CSc1nc(N)n2nc(-c3ccc(Cl)cc3)cc2n1	-8.3	94.1*	98.2*	3.3	-1.4	89.3*	-4.0	13.8	8.8	30.6	-6.3
SMILES	UBC13 inh	SENP6 inh	SENP7 block	SENP8 block-1	Apaf1 inhib	SENP8 block-2	SENP8 confirm	SENP6 confirm	SENP7 confirm	Casp3 select	SENP luc ctr
NC(=O)c1sc2nc3c(cc2c1N)CCC3	-7.3	9.4	11.1	-402.4	-15.4	-8.6	x	x	x	x	x
Cc1ccc(NC(=O)c2ccc3c(c2)OCCO3)cc1C	-2.3	90.8*	91.9*	8.8	3.8	85.9*	-10.8	86.1*	98.4*	85.7*	88.2*
CC(NC(=O)CN(c1ccc(Cl)cc1)S(C)(=O)=O)c1ccccc1 (centres undefined)	-0.7	-19.0	-3.9	2.5	-12.4	-4.9	x	x	x	x	x
c1ccc(CNc2ccc3ccccc3n2)nc1	-4.6	87.5*	-14.0	-163.5	-7.9	86.4*	88.0*	88.6*	99.2*	92.5*	91.3*
COCCN1C=C2C(=O)C(C)(OC(=O)c3cccs3)C(=O)C=C2C=C1CCCC(=O)OC (centres undefined)	-34.0	13.7	0.5	37.0	22.3	3.2	x	x	x	x	x
CN(Cc1ccccc1)C(=O)c1nn2cccnc2c1Cl	19.5	5.7	8.8	-15.7	-7.6	5.7	x	x	x	x	x
Cc1c(C(=O)Nc2cccc([N+](=O)[O-])c2)csc1-c1ccccc1	-2.9	72.1*	97.3*	25.4	20.7	2.3	31.6	27.0	45.3	76.2*	51.9*
CN1C2CCC1CC(OC(=O)C(CO)c1ccccc1)C2 (centres undefined)	3.3	1.2	-4.8	3.9	0.4	-0.8	x	x	x	x	x
Cc1cc(C(=O)N/N=C/c2c(C)nn(-c3ccccc3)c2C)c(C)o1	-1.2	50.5*	35.8	24.8	-9.0	35.2	34.3	25.0	59.8*	55.4*	22.6
Cc1ccc(NC(=O)CCN2CCC(C(N)=O)CC2)cc1	-4.5	5.1	-14.1	11.6	-4.0	-7.0	x	x	x	x	x
COc1ccc(C(=O)NCCS(=O)(=O)N2CCOCC2)cc1	4.8	-6.4	-2.6	8.7	3.0	2.3	x	x	x	x	x
O=C(Oc1ccc2ccc(O)cc2c1)c1ccccc1Cl	3.7	89.1*	70.1*	11.5	-2.7	73.8*	-20.3	76.2*	91.0*	33.5	67.0*
